# Assay results collected from several papers.
# Compare with care: the assays were run in different laboratories.
# Effect on: metabolic stability
Compound,species,medium,concentration,pH,endpoint,value
Cc1cc(S(=O)(=O)NC2CC(N3CCN(CC4CCN(c5cccc6c5n(C)c(=O)n6C5CCC(=O)NC5=O)CC4)C4(CC4)C3)C2)ccc1Nc1ncc(C(F)(F)F)c(N2CCC[C@](C)(O)C2)n1 (some centres unmarked),rat,liver microsomes,1 µM,,scaled CLint,< 21 mL/min/kg
CCOCC(=O)N1CCC[C@H](C(=O)NCc2nc(-c3ccc(C#N)nc3)cs2)C1,male Sprague-Dawley rat,hepatocytes,0.5 µM,,scaled CLint,17 mL/min/kg
COc1cnc(Nc2cnnc3ccc(-c4ccc(N5CCN(C)CC5)cc4)cc23)nc1,rat,hepatocytes,,,hepatocyte CLint,> 300 µL/min/10⁶ cells
Cc1cc(S(=O)(=O)N[C@]2(C)C[C@@H](N3CCN(CC4CCN(c5ccc6c(c5F)n(C)c(=O)n6C5CCC(=O)NC5=O)CC4)CC3)C2)ccc1Nc1ncc(C(F)(F)F)c(N2CCC[C@](C)(O)C2)n1 (some centres unmarked),rat,liver microsomes,1 µM,,scaled CLint,< 21 mL/min/kg
CCOCC(=O)N1CCC[C@H](C(=O)NCc2nc(-c3ccc(C)nc3)cs2)C1,male Sprague-Dawley rat,liver microsomes,0.5 µM,,microsomal CLint,19 µL/min/mg
C[C@H]1CN(c2ccc(C3CCC(=O)NC3=O)cc2F)CCN1CC12CCC(NS(=O)(=O)c3ccc(Nc4ncc(C(F)(F)F)c(N5CCC[C@](C)(O)C5)n4)c(F)c3)(CC1)CO2 (some centres unmarked),rat,liver microsomes,1 µM,,scaled CLint,< 21 mL/min/kg
CC(C)N(c1ccc(C#N)cc1)c1ccc(NC(=O)CN(C)c2ccccc2N2CCCC2=O)cn1,rat,hepatocytes,,,hepatocyte CLint,92 µL/min/10⁶ cells
N#Cc1ccc(C[C@H](NC(=O)c2cc3ccc(F)cc3[nH]2)C(=O)N2CCc3ccccc32)cc1,rat,liver microsomes,10 µM,pH 7.4,microsomal CLint,6.6 µL/min/mg
CNc1ccc(C(N)=O)cn1,male Wistar rat,hepatocytes,1 µM,pH 7.4,hepatocyte CLint,2.9 µL/min/10⁶ cells
COc1cc(NC(=O)Cn2cc(Cl)c3ccc(-c4cnn(C)c4)cc32)cc(OC)c1OC,rat,hepatocytes,,,hepatocyte CLint,< 1 µL/min/10⁶ cells
Cc1ccc(-c2csc(CNC(=O)[C@H]3CCCN(C(=O)COCCF)[C@H]3C)n2)cn1,male Sprague-Dawley rat,liver microsomes,0.5 µM,,microsomal CLint,31 µL/min/mg
CNS(=O)(=O)c1ccc(Nc2ncc3cc(Cl)c(=O)n(C4CCCC4)c3n2)c(C)c1,rat,liver microsomes,1 µM,,scaled CLint,70 mL/min/kg
Cc1ccc(N(c2ccc(NC(=O)CN(C)c3ccccc3N3CCCC3=O)cc2)C(C)C)cc1,rat,hepatocytes,,,hepatocyte CLint,> 92 µL/min/10⁶ cells
NCCCOCC(=O)N1CCC[C@H](C(=O)NCc2nc(-c3ccc(C4CC4)cc3)cs2)C1,male Sprague-Dawley rat,liver microsomes,0.5 µM,,microsomal CLint,15 µL/min/mg
Cc1ccc(Oc2ccc(NC(=O)COc3ccccc3N3CCCC3=O)cc2)cc1,rat,hepatocytes,,,hepatocyte CLint,68 µL/min/10⁶ cells
Cc1cc(S(=O)(=O)N[C@H]2CC[C@H](CN3CCN(c4ccc(C5CCC(=O)NC5=O)c(Cl)c4)CC3)CC2)ccc1Nc1ncc(C(F)(F)F)c(N2CCC[C@](C)(O)C2)n1 (some centres unmarked),rat,liver microsomes,1 µM,,scaled CLint,< 21 mL/min/kg
O=C(NCc1nc(-c2ccc(C(F)(F)F)cc2)cs1)[C@H]1CCCN(C(=O)COCCN2CCCC2)C1,male Sprague-Dawley rat,liver microsomes,0.5 µM,,microsomal CLint,34 µL/min/mg
C[C@H]1CN(CC2CCN(c3ccc(C4CCC(=O)NC4=O)cc3F)CC2)CC[C@H]1NS(=O)(=O)c1ccc(Nc2ncc(C(F)(F)F)c(N3CCC[C@](C)(O)C3)n2)c(F)c1 (some centres unmarked),rat,liver microsomes,1 µM,,scaled CLint,45 mL/min/kg
N#Cc1ccc(C[C@H](Nc2ncc(-c3ccc(F)cc3)o2)C(=O)N2CCc3ccccc32)cc1,rat,liver microsomes,10 µM,pH 7.4,microsomal CLint,16.1 µL/min/mg
N#Cc1ccc(-c2csc(CNC(=O)[C@H]3CCCN(C(=O)N4CCCC4)C3)n2)cc1,male Sprague-Dawley rat,liver microsomes,0.5 µM,,microsomal CLint,223 µL/min/mg
